Assay results gathered from unrelated publications.
Target: Ephrin type-B receptor 3 (EPHB3, Homo sapiens, UniProt P54753)
Residues used in one study (P54753 34-998): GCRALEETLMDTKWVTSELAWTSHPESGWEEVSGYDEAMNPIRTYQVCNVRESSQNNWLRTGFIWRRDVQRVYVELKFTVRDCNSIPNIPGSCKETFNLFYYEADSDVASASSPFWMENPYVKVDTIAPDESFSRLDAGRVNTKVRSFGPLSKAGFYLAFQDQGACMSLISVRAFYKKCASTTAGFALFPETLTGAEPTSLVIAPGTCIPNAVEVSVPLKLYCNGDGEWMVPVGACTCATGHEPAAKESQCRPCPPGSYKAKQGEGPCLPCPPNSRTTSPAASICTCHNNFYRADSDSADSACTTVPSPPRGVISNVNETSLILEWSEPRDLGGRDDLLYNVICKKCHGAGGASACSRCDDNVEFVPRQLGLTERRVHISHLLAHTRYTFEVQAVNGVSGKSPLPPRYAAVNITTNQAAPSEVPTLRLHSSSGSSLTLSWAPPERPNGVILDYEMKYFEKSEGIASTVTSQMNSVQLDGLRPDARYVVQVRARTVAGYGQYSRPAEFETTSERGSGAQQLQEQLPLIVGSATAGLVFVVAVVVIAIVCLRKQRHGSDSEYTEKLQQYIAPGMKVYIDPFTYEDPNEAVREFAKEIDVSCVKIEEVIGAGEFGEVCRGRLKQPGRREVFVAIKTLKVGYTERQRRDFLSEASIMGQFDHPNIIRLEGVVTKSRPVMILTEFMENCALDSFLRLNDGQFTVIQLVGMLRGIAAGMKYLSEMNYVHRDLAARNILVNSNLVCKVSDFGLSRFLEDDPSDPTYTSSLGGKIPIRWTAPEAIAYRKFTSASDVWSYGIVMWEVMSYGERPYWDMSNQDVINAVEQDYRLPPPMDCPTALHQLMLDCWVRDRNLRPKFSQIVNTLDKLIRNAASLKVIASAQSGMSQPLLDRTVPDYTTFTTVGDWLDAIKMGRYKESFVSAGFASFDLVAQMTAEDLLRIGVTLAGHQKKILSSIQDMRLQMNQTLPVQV

| SMILES | test | setting | remaining binding |
| --- | --- | --- | --- |
| CN(C)c1nccc(-c2cnn3ncccc23)n1 | binding | 1 µM | 88% |
| Cc1cnc(Nc2ccc(C(=O)N3CCC(N4CCCC4)CC3)cc2)nc1-c1cc2ccccc2s1 | binding, competition with immobilised ligand | 1 µM | 77% |
| O=C(NCCCC1CCCCC1)c1ccc(CNC(=O)c2cnn(-c3ccccc3)c2C(F)(F)F)cc1 | cell-free assay, competition with immobilised ligand | 0.1 µM | 79% |
| O=C(NCCCN1CCOCC1)c1ccc(Nc2nccc(-c3cc4ccccc4s3)n2)cc1 | binding, competition with immobilised ligand | 1 µM | 93% |
| CC1CCCN1c1nccc(-c2cnn3ncccc23)n1 (centres unmarked) | binding | 1 µM | 89% |
| COCCOc1nc(-c2ccc(Cl)nc2)nc2c1CN(C(=O)c1ncn3ccccc13)CC2 | cell-free assay, competition with immobilised ligand | 0.1 µM | 100% |
| c1cncc(-c2cccc(Nc3nccc(NC4CCCCC4)n3)c2)c1 | binding, competition with immobilised ligand | 10 µM | 89% |
| CNC(=O)Nc1ccc2c(c1)CC[C@@]21OC(=O)N(CC(=O)N(Cc2ccc(F)cc2)[C@@H](C)C(F)(F)F)C1=O | cell-free assay, competition with immobilised ligand | 1 µM | 80% |
| O=C(NCCCN1CCOCC1)c1ccc(Nc2ncc(Cl)c(-c3ccc(Cl)s3)n2)cc1 | binding, competition with immobilised ligand | 1 µM | 95% |
| Nc1ncc2c(n1)-c1c([nH]c3ccc(C#CC4CC4)cc13)CCCC2 | binding, competition with immobilised ligand | 1 µM | 100% |
| c1cnn2ncc(-c3ccnc(N4CCC45COC5)n3)c2c1 | binding | 1 µM | 87% |
| COc1cnc(Nc2cccc(S(N)(=O)=O)c2)nc1N1CCN(c2ccccc2)CC1 | binding, competition with immobilised ligand | 1 µM | 100% |
| O=C1NC(c2ccccn2)Sc2ccccc21 (centres unmarked) | cell-free assay, competition with immobilised ligand | 1 µM | 80% |
| C[C@H]1CCN(c2nccc(-c3cnn4ncccc34)n2)C1 | binding | 1 µM | 100% |
| O=C(Nc1c[nH]nc1C(=O)NC1CCNCC1)c1cc(F)cc(F)c1 | binding, competition with immobilised ligand | 1 µM | 100% |
| Cc1cnn2ncc(-c3ccnc(N(C)C)n3)c2c1 | binding | 1 µM | 100% |
| COc1ccc2c(c1)O[C@H](c1ccc(OC)c(OC)c1)C[C@@H]2NC(=O)C1(c2ccc3c(c2)OC(F)(F)O3)CC1 | cell-free assay, competition with immobilised ligand | 1 µM | 91% |
| N[C@@H]1CCN(c2nccc(-c3cnn4ncccc34)n2)C1 | binding | 1 µM | 100% |
| O=S(=O)(NC1CCC(c2cc(F)ccc2F)(S(=O)(=O)c2ccc(Cl)cc2)CC1)C(F)(F)F (centres unmarked) | cell-free assay, competition with immobilised ligand | 1 µM | 100% |
| COc1cnc(Nc2cccc(S(N)(=O)=O)c2)nc1N1CCN(c2ccccc2)C(=O)C1 | binding, competition with immobilised ligand | 1 µM | 100% |
